Values after ≈ are worked out from the molar mass of the structure shown. “Also recorded” adds a separate entry of the source. A value given as a limit tells only on which side of the number the result lay.

Data set [1] can be described thus: Cytotoxicity. In kind it is cell-based. The conditions noted are these: human, SK-MEL malignant melanoma cells. The gist of the method:
(§1)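 Anti-proliferative assay run alongside four human tumour lines (SK-MEL, KB, BT-549, SK-OV-3) and two noncancerous kidney lines (Vero, LLC-PK11). Doxorubicin served as the positive control.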

Data set [2] in a line: Cytotoxicity. The conditions noted are these: human, KB oral epidermal carcinoma cells. In kind it is cell-based. Put shortly:
as §1

The nature of data set [3]: Cytotoxicity. Format: cell-based. The conditions noted are these: human, BT-549 breast ductal carcinoma cells. The gist of the method: as §1
Data set [4] is described as follows: Cytotoxicity. Format: cell-based. The conditions noted are these: human, SK-OV-3 ovary carcinoma cells. The gist of the method: as §1
The nature of data set [5]: Cytotoxicity. Format: cell-based. The settings on record: African green monkey, Vero kidney fibroblasts. Put shortly:
as §1

A short description of data set [6]: Cytotoxicity. Format: cell-based. The conditions noted are these: pig, LLC-PK11 kidney epithelial cells. Put shortly:
as §1

The nature of data set [7]: Cytotoxicity towards HL-60 cells in the antioxidant assay. The conditions noted are these: human, HL-60 promyelocytic leukemia cells. Format: cell-based.
Data set [8] in a line: Cytotoxicity to RAW 264.7 cells in the iNOS assay. Format: cell-based, mouse. The settings on record: mouse, RAW 264.7 macrophages.
In data set [9] the test system is Phomopsis viticola. Put plainly: Antifungal broth dilution microbioassay, Phomopsis viticola. Format: cell-based. Put shortly:
(§2)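 Broth microdilution adapted from the NCCLS M27-A yeast method for conidia-forming filamentous plant-pathogenic fungi. The commercial fungicide captan served as the internal standard in every assay. Means were compared by SAS analysis of variance with Fisher's protected LSD. For P. viticola and P. obscurans, activity was read at 120 and 144 h of incubation.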
In general terms: In broth dilution the organism is exposed to a series of concentrations in liquid medium.

The subject of data set [10] is Botrytis cinerea. Put plainly: Antifungal broth dilution microbioassay, Botrytis cinerea. In kind it is cell-based. Put shortly:
as §2

In data set [11] the test system is mosquito larvae. Description: Mosquito larvae toxicity bioassay. The settings on record: Figure 4. In kind it is in vivo. Put shortly: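 Larval toxicity bioassay, run in triplicate. Controls were untreated, DMSO-acetone carrier, and permethrin as the positive control.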
Data set [12] relates to Phomopsis obscurans. Put plainly: Antifungal broth dilution microbioassay, Phomopsis obscurans. Format: cell-based. The gist of the method:
as §2

Data set [13] concerns adult A. aegypti female mosquitoes. Description: Adult mosquito topical toxicity assay. In kind it is in vivo. The conditions noted are these: for Adult mosquito mortality rate ± SD: topical, 3.12 μg per insect, acetone/DMSO control gave 5.8±1.8%.
[14] abbreviates: at the highest concentrations, Figure 2D.
[15] abbreviates: 120 and 144 h (from 120 to 144 h).

Turning to `COc1cccc2c1C(=O)c1c(O)c3c(c(O)c1C2=O)C[C@@](O)(C(=O)CO)C[C@@H]3O[C@H]1C[C@H](N)[C@H](O)[C@H](C)O1` [Doxorubicin, reference compound], the IC50 (as a rule, the concentration that gives 50% inhibition) in [1] is 0.8 µg/mL (≈ 1.47 µM); in data set [2], 1.45 µg/mL (≈ 2.67 µM); in data set [3] it was 1.35 µg/mL (≈ 2.48 µM); in data set [4], 1.3 µg/mL (≈ 2.39 µM); in data set [5] it was greater than 5 µg/mL; in data set [6], 0.9 µg/mL (≈ 1.66 µM). The compound also had an IC50 in [7] of 0.24 µg/mL (≈ 0.442 µM).
For `Oc1cc(O)cc(/C=C/c2ccccc2)c1` [Compound 11, pinosylvin], the IC50 in data set [1] was 12.5 µg/mL (≈ 58.9 µM); in [2], 13.8 µg/mL (≈ 65 µM); in data set [3], 13 µg/mL (≈ 61.2 µM); in [4], 17 µg/mL (≈ 80.1 µM); in data set [5], 13 µg/mL (≈ 61.2 µM); in data set [6], 10.5 µg/mL (≈ 49.5 µM). Also, the IC50 stood at 18 µg/mL (≈ 84.8 µM) in [7] and 10.5 µg/mL (≈ 49.5 µM) in data set [8]. In data set [9] (setting [14]), the “Antifungal activity against P. viticola” value is “essentially inactive”. Further, the “Growth inhibition of B. cinerea” value is “minimal activity” in [10] (48 h) and “no activity” in data set [10] (72 h). The “Toxicity to mosquito larvae” value in data set [11] is on record as “significantly lower toxicity”.
On to `CC(C)/C=C/c1c(O)cc(/C=C/C2=CC(=O)OC2CC(=O)O)cc1O` (stereo not drawn) [Compound 4, SB-1], for which the IC50 in data set [1], in data set [2], in data set [3], in data set [4], in data set [5] and in data set [6] was greater than 25 µg/mL each time. For the same compound, the IC50 in data set [7] and in data set [8] was greater than 25 µg/mL in each case. Also, the “Antifungal activity against P. obscurans” value in [12] (setting [15]) is “did not exhibit any activity”.
Turning to `CC(C)(O)C(O)Cc1c(O)cc(/C=C/c2ccc(O)cc2)cc1O` (stereo not drawn) [Compound 8, arahypin-3], the IC50 in data set [1], in data set [2], in data set [3], in data set [4], in [5] and in data set [6] was greater than 25 µg/mL throughout. In addition, the IC50 in data set [7] and in [8] was greater than 25 µg/mL in each case. The “Adult mosquito mortality rate ± SD” value in data set [13] is recorded as “marginally active”.
As for `CC(C)(O)C(O)Cc1c(O)cc(/C=C/c2ccccc2)cc1O` (stereo not drawn) [Compound 9, arahypin-4], the IC50 in [1], in [2], in [3], in [4], in data set [5] and in data set [6] was greater than 25 µg/mL throughout. For the same compound, the IC50 in data set [7] was greater than 31.3 µg/mL; in data set [8], greater than 25 µg/mL. The “Adult mosquito mortality rate ± SD” value in data set [13] amounted to 10±0.0%.
In the case of `Oc1cccc(/C=C/c2ccccc2)c1` [Compound 14], the IC50 in [1], in data set [2], in [3], in [4], in data set [5] and in data set [6] was greater than 25 µg/mL in each case. For the same compound, the IC50 in data set [7] worked out at 19 µg/mL (≈ 96.8 µM); in [8], 22 µg/mL (≈ 112 µM). Besides, the “Toxicity to mosquito larvae” value in [11] is recorded as “highest activity; also recorded: very low compared to the positive control permethrin”.
`COc1cccc(/C=C/c2ccc(O)cc2)c1` [Compound 13]: the IC50 in data set [1], in data set [2], in [3], in data set [4], in data set [5] and in data set [6] was greater than 25 µg/mL in each case. The figures for the IC50 in data set [7] and in [8] were 4 µg/mL (≈ 17.7 µM) and 19.5 µg/mL (≈ 86.2 µM), respectively. Besides, the “Antifungal activity against P. viticola” value in [9] (setting [14]) is “appreciable activity”. In addition, the “Toxicity to mosquito larvae” value in [11] is reported as “highest activity; also recorded: very low compared to the positive control permethrin”.
`COc1cccc(CCc2ccc(O)cc2)c1` [Compound 17]: the IC50 in data set [1], in data set [2], in [3], in [4], in data set [5] and in [6] was greater than 25 µg/mL throughout. The IC50 in data set [7] is 9 µg/mL (≈ 39.4 µM); in [8], greater than 25 µg/mL.
With `COc1ccc(/C=C/c2cc(O)cc(O[C@@H]3O[C@H](CO)[C@@H](O)[C@H](O)[C@H]3O)c2)cc1O` [Compound 23, rhapontin, reference compound], the IC50 in [1], in data set [2], in data set [3], in data set [4], in data set [5] and in [6] was greater than 25 µg/mL each time. Besides, the IC50 is 20 µg/mL (≈ 47.6 µM) in data set [7] and greater than 25 µg/mL in data set [8]. Also, in data set [10] (72 h), the “Growth inhibition of B. cinerea” value is reported as “very high growth inhibition values”. Besides, the “Toxicity to mosquito larvae” value in data set [11] was “significantly lower toxicity”.
The compound `C=C1C(=O)O[C@H]2[C@H]1CC/C(C)=C/CC[C@@]1(C)O[C@@H]21` [Parthenolide, reference compound] showed an IC50 in data set [8] of 13.5 µg/mL (≈ 54.4 µM).
Take `Oc1ccc(/C=C/c2cccc(O)c2)cc1` [Compound 15, trans-3,4′-dihydroxystilbene]: the IC50 in data set [1] was greater than 25 µg/mL; in data set [2], greater than 25 µg/mL; in [3], greater than 25 µg/mL; in data set [4], greater than 25 µg/mL; in [5], 19.5 µg/mL (≈ 91.9 µM); in data set [6] it was 12 µg/mL (≈ 56.5 µM). Moreover, the IC50 in [7] was 4 µg/mL (≈ 18.8 µM); in data set [8] it was greater than 25 µg/mL.
Take `COc1cc(O)cc(/C=C/c2ccccc2)c1` [Compound 19]: the IC50 in data set [1], in data set [2], in data set [3], in [4], in [5] and in data set [6] was greater than 25 µg/mL each time. Moreover, the IC50 in data set [7] is 18 µg/mL (≈ 79.5 µM); in data set [8], 12 µg/mL (≈ 53 µM). In addition, the “Antifungal activity against P. viticola” value in data set [9] (setting [14]) was “appreciable activity”. In addition, the “Toxicity to mosquito larvae” value in [11] is recorded as “highest activity; also recorded: somewhat greater activity”.
In data set [13] (6.25 μg/mosquito, positive standard), `CC1(C)C(C=C(Cl)Cl)C1C(=O)OCc1cccc(Oc2ccccc2)c1` (stereo not drawn) [permethrin, reference compound] returned an Adult mosquito mortality of 100%.
As to `CC(C)=CCC/C(C)=C/Cc1c(O)cc(/C=C/c2ccc(O)cc2O)cc1O` [Compound 22, chlorophorin], the IC50 is greater than 25 µg/mL in data set [1]; greater than 25 µg/mL in data set [2]; 20 µg/mL (≈ 52.6 µM) in [3]; greater than 25 µg/mL in [4]; 15.5 µg/mL (≈ 40.7 µM) in [5]; 14.5 µg/mL (≈ 38.1 µM) in data set [6]. Further, the IC50 stood at 25 µg/mL (≈ 65.7 µM) in [7] and 9 µg/mL (≈ 23.7 µM) in data set [8]. For the same compound, the “Antifungal activity against P. viticola” value in data set [9] (setting [14]) was “appreciable activity”. The “Growth inhibition of B. cinerea” value in [10] (48 h) and in data set [10] (72 h) was “very high growth inhibition values” each time.
For `Oc1ccc(/C=C/c2ccccc2)cc1O` [Compound 12], the IC50 in data set [1], in data set [2], in data set [3], in data set [4], in [5] and in data set [6] was greater than 25 µg/mL each time. In addition, the IC50 in [7] and in [8] was greater than 25 µg/mL each time. Also, the “Antifungal activity against P. viticola” value in data set [9] (setting [14]) was “essentially inactive”. The “Growth inhibition of B. cinerea” value in data set [10] (48 h) is reported as “minimal activity”; in data set [10] (72 h) it was “no activity”.
Consider `COc1cc(/C=C/c2ccccc2)cc(OC)c1` [Compound 18], for which the IC50 in [1], in [2], in data set [3], in [4], in [5] and in data set [6] was greater than 25 µg/mL each time. Also, the IC50 in [7] and in data set [8] was greater than 25 µg/mL throughout. For the same compound, the “Toxicity to mosquito larvae” value in data set [11] is on record as “highest activity; also recorded: very low compared to the positive control permethrin”.
On to `CC(C)/C=C/c1c(O)cc(/C=C/c2ccccc2)cc1O` [Compound 6, arahypin-1], for which the IC50 in data set [1], in data set [2], in [3], in [4], in data set [5] and in data set [6] was greater than 25 µg/mL throughout. Also, the IC50 in data set [7] is greater than 31.3 µg/mL; in [8], greater than 25 µg/mL. For the same compound, the “Antifungal activity against P. viticola” value in data set [9] (144 h of incubation) was “more fungicidal”. The “Antifungal activity against P. obscurans” value in data set [12] (setting [15]) is “highest levels of inhibition”; in data set [12] (144 h of incubation) it was “more fungicidal”.
Consider `Oc1cccc(CCc2ccccc2)c1` [Compound 16], for which the 50% inhibitory concentration (IC50) in [1], in data set [2], in data set [3], in [4], in [5] and in data set [6] was greater than 25 µg/mL each time. Moreover, the IC50 in data set [7] was 17 µg/mL (≈ 85.7 µM); in data set [8], greater than 25 µg/mL. In addition, the “Antifungal activity against P. viticola” value is listed as “statistically higher activity compared to 14” in [9] (144 h of incubation) and “appreciable activity” in data set [9] (setting [14]). In addition, the “Toxicity to mosquito larvae” value in data set [11] is reported as “highest activity; also recorded: very low compared to the positive control permethrin”.

The values are drawn from paper PMC3063522 (Journal of agricultural and food chemistry, 2011).
